The target in series [1] is Cytochrome P450 3A4 (Homo sapiens, UniProt P08684). Briefly: Inhibition of CYP3A4 (unknown origin).
Series [2] has as its target Cytochrome P450 2D6 (Homo sapiens, UniProt P10635). Briefly: Inhibition of CYP2D6 (unknown origin).
Series [3] has as its target Cytochrome P450 2C9 (Homo sapiens, UniProt P11712). Briefly: Inhibition of CYP2C9 (unknown origin).
A short description of series [4]: Half life in human liver microsomes. The series is classed as ADME.
A short description of series [5]: Half life in rat liver microsomes. The series is classed as ADME. On the technique in general: Microsomes from liver hold many membrane-bound enzymes, among them those of drug oxidation.
Series [6] is described as follows: Plasma concentration in wild type C57BL mouse at 1 mg/kg, po measured after 4 hrs. The series is classed as ADME, organism-based. The procedure, abridged: (§1)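 Wild-type C57BL mice, single oral dose of 1 or 3 mg/kg. Plasma and brain drug levels were measured 4 h post-dose, and brain ABCA1 mRNA induction was compared with vehicle control.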
Series [7] in a line: Half life in mouse liver microsomes. The series is classed as ADME.
The nature of series [8]: Plasma concentration in wild type C57BL mouse at 3 mg/kg, po measured after 4 hrs. The series is classed as ADME, organism-based. The method, boiled down: as §1
Series [9] can be described thus: Drug uptake in wild type C57BL mouse brain at 3 mg/kg, po measured after 4 hrs. Conditions: read-out: Drug uptake. The series is classed as ADME, organism-based. The method, boiled down: as §1
A short description of series [10]: Plasma concentration in Sprague-Dawley rat at 5 mg/kg, po measured after 4 hrs. The series is classed as ADME, organism-based. The method, boiled down:
(§2)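 Male Sprague–Dawley rats, single oral dose of 5 mg/kg. Plasma and brain drug levels, plus brain ABCA1 mRNA, were measured 4 h after dosing.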

Series [11] in a line: Drug uptake in Sprague-Dawley rat brain at 5 mg/kg, po measured after 4 hrs. The series is classed as ADME, organism-based. Conditions: read-out: Drug uptake. The method, boiled down: as §2
The nature of series [12]: Plasma concentration in Sprague-Dawley rat at 10 mg/kg qd administered via oral gavage for 5 days measured 4 hrs post last dose. The series is classed as ADME, organism-based. The method, boiled down:
(§3)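 Sprague–Dawley rats, oral dosing once daily for 5 days at 1, 3 or 10 mg/kg/day, with a reference LXR agonist at 30 mg/kg in the same study. Drug levels were measured in plasma and brain. Brain ABCA1 mRNA was also measured, along with Aβ1–40 and Aβ1–42 in cerebrum and CSF.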

Series [13] in a line: Plasma concentration in Sprague-Dawley rat at 3 mg/kg qd administered via oral gavage for 5 days measured 4 hrs post last dose. The series is classed as ADME, organism-based. The procedure, abridged:
as §3

Series [14] can be described thus: Plasma concentration in Sprague-Dawley rat at 1 mg/kg qd administered via oral gavage for 5 days measured 4 hrs post last dose. The series is classed as ADME, organism-based. The method, boiled down: as §3
The nature of series [15]: Drug uptake in Sprague-Dawley rat brain at 10 mg/kg qd administered via oral gavage for 5 days measured 4 hrs post last dose. The series is classed as ADME, organism-based. Conditions: read-out: Drug uptake. The method, boiled down: as §3
Series [16] in a line: Drug uptake in Sprague-Dawley rat brain at 3 mg/kg qd administered via oral gavage for 5 days measured 4 hrs post last dose. The series is classed as ADME, organism-based. The note with it: read-out: Drug uptake. The procedure, abridged: as §3
Series [17] can be described thus: Drug uptake in Sprague-Dawley rat brain at 1 mg/kg qd administered via oral gavage for 5 days measured 4 hrs post last dose. The note with it: read-out: Drug uptake. The series is classed as ADME, organism-based. The method, boiled down: as §3
A short description of series [18]: Plasma concentration in wild type C57BL mouse at 30 mg/kg, po measured after 4 hrs. The series is classed as ADME, organism-based.
The nature of series [19]: Drug uptake in wild type C57BL mouse brain at 30 mg/kg, po measured after 4 hrs. The series is classed as ADME, organism-based. Conditions: read-out: Drug uptake.
Series [20] in a line: Plasma concentration in Sprague-Dawley rat at 30 mg/kg qd administered via oral gavage for 5 days measured 4 hrs post last dose. The series is classed as ADME, organism-based. The procedure, abridged:
as §3

The nature of series [21]: Drug uptake in Sprague-Dawley rat brain at 30 mg/kg qd administered via oral gavage for 5 days measured 4 hrs post last dose. The series is classed as ADME, organism-based. The note with it: read-out: Drug uptake. The procedure, abridged:
as §3

Series [22] relates to Rattus norvegicus. In words: Induction of ABCA1 mRNA expression in Sprague-Dawley rat brain at 30 mg/kg qd administered via oral gavage for 5 days measured 4 hrs post last dose relative to control. The series is classed as functional.
A short description of series [23]: Drug uptake in wild type C57BL mouse brain at 1 mg/kg, po measured after 4 hrs. The note with it: read-out: Drug uptake. The series is classed as ADME, organism-based. The method, boiled down:
as §1

This note sets out measurements from ChEMBL document CHEMBL3853334, “Brain penetrant liver X receptor (LXR) modulators based on a 2,4,5,6-tetrahydropyrrolo[3,4-c]pyrazole core” (Bioorg Med Chem Lett, 2016).

Each structure is given as a SMILES string.

Sequence of Cytochrome P450 2D6 (P10635 whole entry): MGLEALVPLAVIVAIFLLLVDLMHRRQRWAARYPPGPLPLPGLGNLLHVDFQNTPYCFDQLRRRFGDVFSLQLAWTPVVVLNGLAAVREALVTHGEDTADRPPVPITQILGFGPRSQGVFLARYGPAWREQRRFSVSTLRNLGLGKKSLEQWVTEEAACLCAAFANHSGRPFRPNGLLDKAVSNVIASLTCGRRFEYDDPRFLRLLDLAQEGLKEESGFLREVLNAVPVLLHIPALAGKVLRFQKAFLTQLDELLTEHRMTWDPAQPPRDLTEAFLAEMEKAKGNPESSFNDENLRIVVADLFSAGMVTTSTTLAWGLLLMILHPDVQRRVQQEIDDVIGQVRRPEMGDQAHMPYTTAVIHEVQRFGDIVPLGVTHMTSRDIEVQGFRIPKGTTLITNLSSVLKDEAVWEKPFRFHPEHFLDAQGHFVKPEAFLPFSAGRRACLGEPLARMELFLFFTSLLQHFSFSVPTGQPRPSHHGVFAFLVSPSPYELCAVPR
Sequence of Cytochrome P450 2C9 (P11712 whole entry): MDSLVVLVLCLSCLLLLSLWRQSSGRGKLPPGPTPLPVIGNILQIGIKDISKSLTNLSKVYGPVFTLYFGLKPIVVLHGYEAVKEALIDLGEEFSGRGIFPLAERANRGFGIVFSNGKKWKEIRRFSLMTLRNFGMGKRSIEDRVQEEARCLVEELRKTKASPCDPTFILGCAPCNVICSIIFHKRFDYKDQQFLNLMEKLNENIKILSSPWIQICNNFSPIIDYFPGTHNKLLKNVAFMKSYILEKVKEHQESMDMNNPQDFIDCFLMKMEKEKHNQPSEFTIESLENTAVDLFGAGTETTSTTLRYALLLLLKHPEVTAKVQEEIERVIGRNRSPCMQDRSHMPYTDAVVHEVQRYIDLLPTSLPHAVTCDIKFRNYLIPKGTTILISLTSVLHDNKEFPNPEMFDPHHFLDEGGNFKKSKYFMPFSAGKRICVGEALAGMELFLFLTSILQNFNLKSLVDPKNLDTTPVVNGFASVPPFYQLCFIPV
Sequence of Cytochrome P450 3A4 (P08684 whole entry): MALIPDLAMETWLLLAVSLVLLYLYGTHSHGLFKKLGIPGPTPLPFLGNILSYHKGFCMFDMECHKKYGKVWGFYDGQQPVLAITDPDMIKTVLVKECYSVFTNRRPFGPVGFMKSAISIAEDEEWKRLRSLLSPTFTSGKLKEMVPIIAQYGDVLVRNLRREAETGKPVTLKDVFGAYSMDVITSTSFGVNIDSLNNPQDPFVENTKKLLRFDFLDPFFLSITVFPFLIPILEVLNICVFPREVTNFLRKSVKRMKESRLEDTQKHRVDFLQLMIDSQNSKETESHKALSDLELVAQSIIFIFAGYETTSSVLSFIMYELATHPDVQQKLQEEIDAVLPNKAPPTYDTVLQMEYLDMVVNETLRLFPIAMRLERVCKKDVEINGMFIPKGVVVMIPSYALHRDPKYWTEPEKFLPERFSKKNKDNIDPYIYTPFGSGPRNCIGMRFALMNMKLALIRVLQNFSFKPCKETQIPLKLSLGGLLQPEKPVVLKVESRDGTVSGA

What is called IC50 is the concentration needed to halve the response being measured. High values mean weaker potency in that assay, low ones greater potency in that assay. Usually half-life stands for the time needed for the level to fall by half in the phase considered. Read a high half-life as slow decline. For the compound `COc1ncc(F)c(N2Cc3cn(-c4cccc(S(C)(=O)=O)c4)nc3[C@H]2C(C)C)n1`, the IC50 in series [1] was found to be 15.4 µM; in [2], 12.7 µM; in [3], 0.858 µM. Further, the half-life in series [4] and in series [5] was above 1 h each time. Also, the concentration at 4 h in series [6] amounted to 50 nM.
As to `COc1cc(N2Cc3cn(-c4cccc(S(C)(=O)=O)c4)nc3[C@H]2C(C)C)nc(C)n1`, the IC50 in series [1] amounted to 12.9 µM; in [2], 5.37 µM; in series [3], 6.62 µM. The compound also registered a half-life in series [4] above 1 h.
`CC(C)[C@@H]1c2nn(-c3cccc(S(C)(=O)=O)c3)cc2CN1c1nccc(C(F)(F)F)n1`: the figures for the IC50 in series [1], in series [2] and in [3] were above 30 µM, 25.7 µM and 2.11 µM, respectively. The half-life in [4], in [7] and in series [5] was above 1 h each time.
Take `COc1cc(N2Cc3cn(-c4cccc(S(C)(=O)=O)c4)nc3[C@H]2C(C)C)cc(C)n1`: the figures for the IC50 in [1], in series [2] and in series [3] were above 30 µM, 25.7 µM and 3.81 µM, respectively. The compound also returned a half-life in series [7] above 0.367 h.
On to `COc1cc(N2Cc3cn(-c4cccc(S(C)(=O)=O)c4)nc3[C@H]2C(C)(C)C)ccn1`, for which the IC50 in series [1] is above 30 µM; in [2], 7.8 µM; in series [3], 8.3 µM. Also, the half-life is above 1 h in series [4], 1.1 h in [7] and above 1 h in [5]. Moreover, the concentration at 4 h amounted to 1080 nM in [8]; 1020 nM in series [9]; 1220 nM in series [10]; 2280 nM in series [11]; 1570 nM in series [12]; 463 nM in series [13]. Further, the concentration at 4 h in series [14] came out at 187 nM; in series [15], 5040 nM; in series [16], 1560 nM; in series [17], 641 nM.
As for `CC(C)[C@@H]1c2nn(-c3cccc(S(C)(=O)=O)c3)cc2CN1c1ccnc(C(F)(F)F)n1`, the IC50 stood at 12.8 µM in series [1], 20.9 µM in [2] and 1.87 µM in series [3]. For the same compound, the half-life in series [4], in [7] and in series [5] was above 1 h throughout. Also, the concentration at 4 h was determined as 2890 nM in [8], 3150 nM in series [9], 1740 nM in [10] and 2060 nM in series [11].
With `COc1cc(N2Cc3cn(-c4cccc(S(C)(=O)=O)c4)nc3[C@H]2C(C)C)ccn1`, the IC50 in series [1] is above 30 µM; in series [2], above 30 µM; in [3], 5.63 µM. The half-life in [4], in series [7] and in series [5] was above 1 h in each case.
With `CC(C)[C@@H]1c2nn(-c3cccc(S(C)(=O)=O)c3)cc2CN1c1cc(C(F)(F)F)ncn1`, the IC50 in [1] was above 30 µM; in series [2] it was above 30 µM; in [3], 5.21 µM. For the same compound, the half-life in series [4] is above 1 h; in series [7] it was 0.833 h; in series [5], above 1 h.
With `COc1nc(C)cc(N2Cc3cn(-c4cccc(S(C)(=O)=O)c4)nc3[C@H]2C(C)C)n1`, the results for the IC50 in [2] and in [3] were 24.2 µM and 5.75 µM, respectively. Moreover, the half-life in series [4], in series [7] and in series [5] was above 1 h in each case. This compound returned a concentration at 4 h in series [6] of 2 nM.
Turning to `COc1ncnc(N2Cc3cn(-c4cccc(S(C)(=O)=O)c4)nc3[C@H]2C(C)C)c1F`, the IC50 in series [1] came to 2.5 µM; in [2], 27 µM; in series [3], 1.44 µM. Moreover, the half-life in series [4] and in [5] was above 1 h in each case.
As to `O=S(=O)(c1ccccc1)N(CC(F)(F)F)c1ccc(C(O)(C(F)(F)F)C(F)(F)F)cc1` [T091317], the concentration at 4 h is 3770 nM in series [18], 8050 nM in series [19], 2800 nM in series [20] and 5360 nM in series [21]. The “fold change (FC)” value in series [22] was found to be 5.
Regarding `CC(C)[C@@H]1c2nn(-c3ccc(CO)c(S(C)(=O)=O)c3)cc2CN1c1ncc(CO)c(C(F)(F)F)n1`, the IC50 in series [1] stood at 7.7 µM; in [2], 7.75 µM; in [3], 0.493 µM. In addition, the half-life in series [4] and in [5] was above 1 h in each case.
`CC(C)[C@@H]1c2nn(-c3cccc(S(C)(=O)=O)c3)cc2CN1c1ncc(CO)c(C(F)(F)F)n1`: the IC50 in series [1] came out at 3.05 µM; in series [3], 0.373 µM. Besides, the half-life in [4] is above 1 h; in series [5], 3.12 h.
`Cc1nc(N2Cc3cn(-c4cccc(S(C)(=O)=O)c4)nc3[C@H]2C(C)C)cc(C(F)(F)F)n1`: the values for the IC50 in series [1], in series [2] and in [3] were 21.1 µM, 15.8 µM and 5.04 µM, respectively. Moreover, the half-life in series [4], in series [7] and in [5] was above 1 h throughout. For the same compound, the concentration at 4 h in series [6] was found to be 143 nM; in series [23] it was 212 nM; in series [10], 423 nM; in series [11], 825 nM.
With `CC(C)[C@@H]1CN(c2ccc(CO)c(S(C)(=O)=O)c2)CCN1c1ncc(CO)c(C(F)(F)F)n1`, the half-life in series [4] was found to be 0.717 h; in series [5] it was 1.15 h.
